Values after ≈ are worked out from the molar mass of the structure shown.
How the values were obtained:
Assay type in all cases: functional
Candida albicans [1] = test: Antimicrobial activity against Chk1 deficient Candida albicans CHK21 at planktonic cell density of 10^8 cells/ml after 48 hrs by XTT assay; settings: CHK21, 48 h
Outline: (§1)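 YNB-grown yeast (50 mM glucose, room temperature, shaken, to ~2 x 10^8 cells/ml) washed into MOPS-buffered RPMI 1640 with L-glutamine and set to the stated density. Exposed to twofold serial drug dilutions (1,024 to 0.0313 µg/ml) at 37°C, 48 h (caspofungin 24 h), with drug-free controls. Read-out: XTT (0.5 g/liter) plus 1 µM menadione, formazan at 490 nm.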

Candida albicans [2] = test: Antimicrobial activity against Chk1 deficient Candida albicans CHK21 dissociated biofilms at cell density of 10^3 cells/ml after 48 hrs by XTT assay; settings: CHK21, 48 h
Outline: (§2)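 Polystyrene-well biofilms (48 h, 37°C) washed, then broken up in 100 µl RPMI by scraping and aspiration. Cells used undiluted (about 2 x 10^8 cells/ml equivalent) or adjusted by A600 against a hemacytometer-calibrated yeast standard curve. Drug exposure at 37°C for 48 h (caspofungin 24 h), then XTT/menadione read at 490 nm.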

Candida albicans [3] = test: Antimicrobial activity against Chk1 deficient Candida albicans CHK21 dissociated biofilms at cell density of 10^8 cells/ml after 48 hrs by XTT assay; settings: CHK21, 48 h; outline: as §2
Candida albicans [4] = test: Antimicrobial activity against Chk1 deficient Candida albicans CHK21 intact biofilms after 48 hrs by XTT assay; settings: CHK21, 48 h
Outline: (§3)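 Biofilm seeded at 1 x 10^6 cells/ml in RPMI in polystyrene microtiter wells and grown 48 h at 37°C in a moist chamber. Washed once and drug added to the same well (twofold dilutions, 1,024 to 0.0313 µg/ml) for 48 h at 37°C (caspofungin 24 h). Read-out: XTT/menadione reduction at 490 nm.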

Candida albicans [5] = test: Antimicrobial activity against Candida albicans GDH2346 intact biofilms after 48 hrs by XTT assay; settings: GDH2346, 48 h; outline: as §3
Candida albicans [6] = test: Antimicrobial activity against Candida albicans FH1 at planktonic cell density of 10^3 cells/ml after 48 hrs by XTT assay; settings: FH1, 48 h; outline: as §1
Candida albicans [7] = test: Antimicrobial activity against Candida albicans FH1 at planktonic cell density of 10^8 cells/ml after 48 hrs by XTT assay; settings: FH1, 48 h; outline: as §1
Candida albicans [8] = test: Antimicrobial activity against Candida albicans FH1 dissociated biofilms at cell density of 10^3 cells/ml after 48 hrs by XTT assay; settings: FH1, 48 h; outline: as §2
Candida albicans [9] = test: Antimicrobial activity against Candida albicans FH1 dissociated biofilms at cell density of 10^8 cells/ml after 48 hrs by XTT assay; settings: FH1, 48 h; outline: as §2
Candida albicans [10] = test: Antimicrobial activity against Candida albicans FH1 intact biofilms after 48 hrs by XTT assay; settings: FH1, 48 h; outline: as §3
Candida albicans [11] = test: Antimicrobial activity against fluconazole-resistant Candida albicans FH5 at planktonic cell density of 10^3 cells/ml after 48 hrs by XTT assay; settings: FH5, 48 h; outline: as §1
Candida albicans [12] = test: Antimicrobial activity against fluconazole-resistant Candida albicans FH5 at planktonic cell density of 10^8 cells/ml after 48 hrs by XTT assay; settings: FH5, 48 h; outline: as §1
Candida albicans [13] = test: Antimicrobial activity against fluconazole-resistant Candida albicans FH5 dissociated biofilms at cell density of 10^3 cells/ml after 48 hrs by XTT assay; settings: FH5, 48 h; outline: as §2
Candida albicans [14] = test: Antimicrobial activity against fluconazole-resistant Candida albicans FH5 dissociated biofilms at cell density of 10^8 cells/ml after 48 hrs by XTT assay; settings: FH5, 48 h; outline: as §2
Candida albicans [15] = test: Antimicrobial activity against fluconazole-resistant Candida albicans FH5 intact biofilms after 48 hrs by XTT assay; settings: FH5, 48 h; outline: as §3
Candida albicans [16] = test: Antimicrobial activity against Cdr1, Cdr2 and Mdr1 deficient Candida albicans DSY1050 at planktonic cell density of 10^3 cells/ml after 48 hrs by XTT assay; settings: DSY1050, 48 h; outline: as §1
Candida albicans [17] = test: Antimicrobial activity against Cdr1, Cdr2 and Mdr1 deficient Candida albicans DSY1050 at planktonic cell density of 10^8 cells/ml after 48 hrs by XTT assay; settings: DSY1050, 48 h; outline: as §1
Candida albicans [18] = test: Antimicrobial activity against Cdr1, Cdr2 and Mdr1 deficient Candida albicans DSY1050 dissociated biofilms at cell density of 10^3 cells/ml after 48 hrs by XTT assay; settings: DSY1050, 48 h; outline: as §2
Candida albicans [19] = test: Antimicrobial activity against Cdr1, Cdr2 and Mdr1 deficient Candida albicans DSY1050 dissociated biofilms at cell density of 10^8 cells/ml after 48 hrs by XTT assay; settings: DSY1050, 48 h; outline: as §2
Candida albicans [20] = test: Antimicrobial activity against Cdr1, Cdr2 and Mdr1 deficient Candida albicans DSY1050 intact biofilms after 48 hrs by XTT assay; settings: DSY1050, 48 h; outline: as §3
Candida albicans [21] = test: Antimicrobial activity against Chk1 deficient Candida albicans CHK21 at planktonic cell density of 10^3 cells/ml after 48 hrs by XTT assay; settings: CHK21, 48 h; outline: as §1
Candida albicans [22] = test: Antimicrobial activity against Candida albicans SC5314 at planktonic cell density of 10^3 cells/ml after 48 hrs by XTT assay; settings: SC5314, 48 h; outline: as §1
Candida albicans [23] = test: Antimicrobial activity against Candida albicans SC5314 dissociated biofilms at cell density of 10^3 cells/ml after 48 hrs by XTT assay; settings: SC5314, 48 h; outline: as §2
Candida albicans [24] = test: Antimicrobial activity against Candida albicans SC5314 at planktonic cell density of 10^8 cells/ml after 48 hrs by XTT assay; settings: SC5314, 48 h; outline: as §1
Candida albicans [25] = test: Antimicrobial activity against Candida albicans SC5314 dissociated biofilms at cell density of 10^8 cells/ml after 48 hrs by XTT assay; settings: SC5314, 48 h; outline: as §2
Candida albicans [26] = test: Antimicrobial activity against Candida albicans SC5314 intact biofilms after 48 hrs by XTT assay; settings: SC5314, 48 h; outline: as §3
Candida albicans [27] = test: Antimicrobial activity against Candida albicans GDH2346 at planktonic cell density of 10^3 cells/ml after 48 hrs by XTT assay; settings: GDH2346, 48 h; outline: as §1
Candida albicans [28] = test: Antimicrobial activity against Candida albicans GDH2346 at planktonic cell density of 10^8 cells/ml after 48 hrs by XTT assay; settings: GDH2346, 48 h; outline: as §1
Candida albicans [29] = test: Antimicrobial activity against Candida albicans GDH2346 dissociated biofilms at cell density of 10^3 cells/ml after 48 hrs by XTT assay; settings: GDH2346, 48 h; outline: as §2
Candida albicans [30] = test: Antimicrobial activity against Candida albicans GDH2346 dissociated biofilms at cell density of 10^8 cells/ml after 48 hrs by XTT assay; settings: GDH2346, 48 h; outline: as §2

Which MIC80 (Candida albicans [1]) does the source give for CC(=O)N1CCN(c2ccc(OC[C@H]3CO[C@](Cn4ccnc4)(c4ccc(Cl)cc4Cl)O3)cc2)CC1 [KETOCONAZOLE] here?
Its MIC80 is greater than 64 µg/mL.

What about the MIC80 (Candida albicans [2]) of the same compound?
Its MIC80 is 0.125 µg/mL (≈ 0.235 µM).

What about the MIC80 (Candida albicans [3]) of the same compound?
The MIC80 was greater than 64 µg/mL.

And the MIC80 (Candida albicans [4])?
Its MIC80 is greater than 64 µg/mL.

What about the MIC80 (Candida albicans [5]) of the same compound?
The MIC80 was greater than 512 µg/mL.

And the MIC80 (Candida albicans [6])?
Its MIC80 is 4 µg/mL (≈ 7.53 µM).

And the MIC80 (Candida albicans [7])?
Its MIC80 is greater than 512 µg/mL.

And the MIC80 (Candida albicans [8])?
Its MIC80 is 4 µg/mL (≈ 7.53 µM).

And the MIC80 (Candida albicans [9])?
The MIC80 was greater than 512 µg/mL.

What about the MIC80 (Candida albicans [10]) of the same compound?
The MIC80 was greater than 512 µg/mL.

What about the MIC80 (Candida albicans [11]) of the same compound?
The MIC80 was 64 µg/mL (≈ 120 µM).

What about the MIC80 (Candida albicans [12]) of the same compound?
The MIC80 was greater than 256 µg/mL.

What about the MIC80 (Candida albicans [13]) of the same compound?
The MIC80 was 64 µg/mL (≈ 120 µM).

What about the MIC80 (Candida albicans [14]) of the same compound?
The MIC80 was greater than 512 µg/mL.

What about the MIC80 (Candida albicans [15]) of the same compound?
Its MIC80 is greater than 512 µg/mL.

And the MIC80 (Candida albicans [16])?
Its MIC80 is 0.25 µg/mL (≈ 0.47 µM).

What about the MIC80 (Candida albicans [17]) of the same compound?
Its MIC80 is greater than 256 µg/mL.

And the MIC80 (Candida albicans [18])?
The MIC80 was 0.125 µg/mL (≈ 0.235 µM).

And the MIC80 (Candida albicans [19])?
Its MIC80 is greater than 64 µg/mL.

What about the MIC80 (Candida albicans [20]) of the same compound?
Its MIC80 is greater than 64 µg/mL.

And the MIC80 (Candida albicans [21])?
The MIC80 was 0.125 µg/mL (≈ 0.235 µM).

And the MIC80 (Candida albicans [22])?
Its MIC80 is 0.125 µg/mL (≈ 0.235 µM).

What about the MIC80 (Candida albicans [23]) of the same compound?
The MIC80 was 0.5 µg/mL (≈ 0.941 µM).

What about the MIC80 (Candida albicans [24]) of the same compound?
The MIC80 was greater than 512 µg/mL.

What about the MIC80 (Candida albicans [25]) of the same compound?
The MIC80 was greater than 512 µg/mL.

And the MIC80 (Candida albicans [26])?
The MIC80 was greater than 512 µg/mL.

What about the MIC80 (Candida albicans [27]) of the same compound?
Its MIC80 is 0.25 µg/mL (≈ 0.47 µM).

And the MIC80 (Candida albicans [28])?
The MIC80 was greater than 512 µg/mL.

And the MIC80 (Candida albicans [29])?
Its MIC80 is 0.125 µg/mL (≈ 0.235 µM).

And the MIC80 (Candida albicans [30])?
Its MIC80 is greater than 64 µg/mL.
